Assay results reported in ChEMBL document CHEMBL5260824, “9-Deazapurines as Broad-Spectrum Inhibitors of the ABC Transport Proteins P-Glycoprotein, Multidrug Resistance-Associated Protein 1, and Breast Cancer Resistance Protein” (J Med Chem, 2017).
pEC50, pIC50: −log10 of the molar value.

Legend:
[1] = Sensitization of dog MDCK-II-BCRP cells expressing BCRP assessed as maximal sensitivity at 10 uM relative to control
[2] = Potentiation factor, ratio of GI50 for SN-38 resistant dog MDCK-II-BCRP cells expressing BCRP cells to GI50 for reversal of SN-38 resistance in dog MDCK-II-BCRP cells assessed as SN-38 GI50 at 0.1 uM (reference value: 1 uM); assay type: functional, Canis lupus familiaris
Outline: (§1)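 Reversal assay: resistant lines (A2780/ADR, H69AR, MDCK II BCRP) and parental lines seeded as for MTT assay with modulator solutions of 1, 10 and 100 µM added (final 0.1, 1, 10 µM) and daunorubicin (P-gp, MRP1) or SN-38 (BCRP) at final 10 nM–10 µM. 72 h, MTT read-out; GI50 by variable-slope fit. Resistance factor = resistant/sensitive GI50; potentiation factor = GI50 without/with modulator.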

[3] = Sensitization of human A2780 ADR cells expressing P-gp assessed as maximal sensitivity at 10 uM relative to control; assay type: functional
Outline: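 Resistant lines were exposed to daunorubicin (A2780/ADR, H69AR) or SN-38 (MDCK II BCRP) over 10 nM–10 µM final, with or without modulator, for 72 h. Viability was read by MTT. Potentiation factor is GI50 without modulator over GI50 with modulator. Maximal sensitization is pf at 10 µM divided by the native resistance factor, in percent.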

[4] = Reversal of Daunorubicin resistance in human A2780 ADR cells assessed as Daunorubicin GI50 at 10 uM measured for 72 hrs by MTT assay; assay type: functional
Outline: as §1

[5] = biological target: ATP-dependent translocase ABCB1 (Homo sapiens, UniProt P08183); experiment: Inhibition of P-gp (unknown origin) incubated for 30 mins by calcein AM analysis
Outline: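 A2780/ADR cells (doxorubicin-selected, P-gp overexpressing), about 30,000 per well in Krebs-HEPES buffer pH 7.4, incubated 30 min at 37 °C with compound (100 nM–100 µM added solutions). Calcein AM (3.125 µM solution added) then fluorescence read every 60 s at 37 °C, ex 485/em 520 nm; slope over minutes 5–30 plotted vs log concentration. Cyclosporine A 10 µM = 100% inhibition, buffer = 0%.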

[6] = Potentiation factor, ratio of GI50 for daunorubicin resistant human A2780 ADR cells expressing P-gp cells to GI50 for reversal of daunorubicin resistance in human A2780 ADR cells assessed as daunorubicin GI50 at 0.1 uM (reference value: 1 uM); assay type: functional
Outline: as §1

P-gp (ABCB1) = experiment: Therapeutic index, ratio of GI50 for antiproliferative activity against human A2780 ADR cells to IC50 for inhibition of P-gp (unknown origin); assay type: toxicity, cell-based
Outline: (§2)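 Ratio of MTT-assay GI50 to transport-inhibition IC50, both in the resistant line. GI50 comes from 72 h exposure at 37 °C to dilutions up to 1000 µM, with medium as 100% and 10% DMSO as 0% viability. IC50 comes from calcein AM (A2780/ADR), daunorubicin (H69AR) or pheophorbide A (MDCK II BCRP) accumulation.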

NCI-H69 = experiment: Antiproliferative activity against human NCI-H69 cells assessed as reduction in cell viability measured for 72 hrs bt MTT assay; assay type: functional
[7] = Reversal of drug resistance in dog MDCK-II-BCRP cells expressing BCRP; assay type: functional, cell-based, Canis lupus familiaris
Outline: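 Cells seeded per well (A2780/ADR 8,000; H69AR 20,000; MDCK II BCRP 3,000) with test compound at 1, 10 or 100 µM solutions added before cells. Daunorubicin (P-gp, MRP1) or SN-38 (BCRP) added to final 10 nM–10 µM. 72 h at 37 °C, then MTT viability read at 570 nm. GI50 from variable-slope nonlinear fits, compared with parental lines; three independent experiments in duplicate.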

MRP1 = experiment: Therapeutic index, ratio of GI50 for antiproliferative activity against human NCI-H69AR cells to IC50 for inhibition of MRP1 in human NCI-H69AR cells; assay type: toxicity, cell-based
Outline: as §2

[8] = Reversal of Daunorubicin resistance in human A2780 ADR cells assessed as Daunorubicin GI50 at 0.1 uM measured for 72 hrs by MTT assay; assay type: functional
Outline: as §1

[9] = Antiproliferative activity against dog MDCK-II-BCRP cells assessed as reduction in cell viability measured for 72 hrs bt MTT assay; assay type: functional; conditions: Canis lupus familiaris
BCRP (ABCG2) = biological target: T1, BCRP (ABCG2) (Homo sapiens, UniProt Q9UNQ0); experiment: Inhibition of BCRP (unknown origin) expressed in dog MDCK-II cells at 10 uM using pheophorbide A as substrate preincubated for 20 mins followed by substrate addition and measured after 120 mins by flow cytometry analysis relative to control; assay type: cell-based; conditions: probe pheophorbide A
T1 sequence (Q9UNQ0 whole entry): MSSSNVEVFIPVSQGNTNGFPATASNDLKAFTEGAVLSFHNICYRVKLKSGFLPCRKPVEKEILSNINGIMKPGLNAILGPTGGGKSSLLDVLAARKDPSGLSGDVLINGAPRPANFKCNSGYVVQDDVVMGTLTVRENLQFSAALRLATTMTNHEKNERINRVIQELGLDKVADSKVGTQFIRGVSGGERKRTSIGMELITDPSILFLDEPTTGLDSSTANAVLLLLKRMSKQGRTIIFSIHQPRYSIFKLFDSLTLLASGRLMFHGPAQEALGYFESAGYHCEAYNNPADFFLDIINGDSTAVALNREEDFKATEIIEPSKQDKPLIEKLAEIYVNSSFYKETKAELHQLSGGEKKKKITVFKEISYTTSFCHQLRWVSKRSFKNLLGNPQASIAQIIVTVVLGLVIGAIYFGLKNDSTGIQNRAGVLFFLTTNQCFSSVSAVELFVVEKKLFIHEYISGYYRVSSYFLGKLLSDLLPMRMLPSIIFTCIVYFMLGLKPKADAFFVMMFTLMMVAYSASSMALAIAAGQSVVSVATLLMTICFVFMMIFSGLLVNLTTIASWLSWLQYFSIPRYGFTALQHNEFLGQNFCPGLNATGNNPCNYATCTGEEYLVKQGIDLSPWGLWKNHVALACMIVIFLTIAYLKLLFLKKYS
Outline: (§3)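 MDCK II cells transfected with human wild-type BCRP cDNA C-terminally fused to GFP, grown in DMEM/10% FBS. About 45,000 cells per well preincubated 20 min at 37 °C, 5% CO2 with compound (100 nM–100 µM added solutions), then pheophorbide A (5 µM solution added) for 120 min to steady state. Resuspended; flow cytometry, 488 nm excitation, FL3 (≥670 nm); GFP in FL1. Reference inhibitor 24 at 10 µM = 100%.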

[10] = biological target: T2, Broad substrate specificity ATP-binding cassette transporter ABCG2 (Homo sapiens, UniProt Q9UNQ0); experiment: Inhibition of BCRP (unknown origin) expressed in dog MDCK-II cells using pheophorbide A as substrate preincubated for 20 mins followed by substrate addition and measured after 120 mins by flow cytometry analysis; assay type: cell-based
T2 sequence (Q9UNQ0 whole entry): T1 sequence (Q9UNQ0 whole entry)
Outline: as §3

[11] = Reversal of SN-38 resistance in dog MDCK-II-BCRP cells assessed as SN-38 GI50 at 10 uM measured for 72 hrs by MTT assay; assay type: functional; conditions: Canis lupus familiaris
Outline: as §1

Sequence of ATP-dependent translocase ABCB1 (P08183 whole entry): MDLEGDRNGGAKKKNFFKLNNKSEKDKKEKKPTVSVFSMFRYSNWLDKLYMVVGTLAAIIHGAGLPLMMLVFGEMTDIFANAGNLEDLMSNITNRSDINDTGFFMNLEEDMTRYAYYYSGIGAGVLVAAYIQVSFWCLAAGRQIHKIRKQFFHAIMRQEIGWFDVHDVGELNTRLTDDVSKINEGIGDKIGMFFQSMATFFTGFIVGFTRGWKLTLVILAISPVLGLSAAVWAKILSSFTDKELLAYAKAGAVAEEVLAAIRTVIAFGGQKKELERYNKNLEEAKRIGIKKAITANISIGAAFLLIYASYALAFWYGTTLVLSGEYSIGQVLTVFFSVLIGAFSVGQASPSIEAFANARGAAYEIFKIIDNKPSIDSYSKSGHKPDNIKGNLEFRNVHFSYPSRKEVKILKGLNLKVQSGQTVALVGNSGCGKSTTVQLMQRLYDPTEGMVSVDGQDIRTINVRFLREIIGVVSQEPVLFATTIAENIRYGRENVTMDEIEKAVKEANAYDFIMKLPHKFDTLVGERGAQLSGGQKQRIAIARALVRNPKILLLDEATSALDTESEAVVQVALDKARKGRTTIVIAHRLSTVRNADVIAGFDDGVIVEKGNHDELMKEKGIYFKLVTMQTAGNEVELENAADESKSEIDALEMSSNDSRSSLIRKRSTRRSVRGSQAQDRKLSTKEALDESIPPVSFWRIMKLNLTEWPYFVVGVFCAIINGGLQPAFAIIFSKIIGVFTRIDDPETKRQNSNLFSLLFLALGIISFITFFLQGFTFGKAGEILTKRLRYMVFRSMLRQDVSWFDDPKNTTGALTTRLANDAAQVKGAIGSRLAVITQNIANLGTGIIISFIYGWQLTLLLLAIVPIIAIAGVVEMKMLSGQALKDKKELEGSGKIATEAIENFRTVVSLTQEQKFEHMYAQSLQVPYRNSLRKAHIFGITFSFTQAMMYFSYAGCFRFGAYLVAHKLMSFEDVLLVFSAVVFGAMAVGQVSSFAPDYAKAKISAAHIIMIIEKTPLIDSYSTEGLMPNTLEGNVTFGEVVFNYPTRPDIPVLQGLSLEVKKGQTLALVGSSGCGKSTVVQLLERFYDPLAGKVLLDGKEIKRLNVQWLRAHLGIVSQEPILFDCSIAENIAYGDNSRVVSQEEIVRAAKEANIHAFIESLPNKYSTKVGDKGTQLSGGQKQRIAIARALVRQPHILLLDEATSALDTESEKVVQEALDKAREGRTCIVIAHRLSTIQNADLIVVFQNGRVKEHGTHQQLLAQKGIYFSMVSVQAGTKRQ

pIC50 [5]: 5.84
GI50 (NCI-H69): 55400 nM
pEC50 [7]: 6.32
inhibition at 2 h, 10 µM (BCRP (ABCG2)): > 25%
pIC50 [10]: 5.77
Compound: N#Cc1cn(CCCc2ccccc2)c2c(N3CCN(CCc4c[nH]c5ccccc45)CC3)ncnc12
Activity [1]: 140%
PF [2]: 1.9
Activity [3]: 24%
GI50 [4]: 44 nM
PF [6]: 2
selectivity ratio (P-gp (ABCB1)): 9.4
selectivity ratio (MRP1): 303
GI50 [8]: 286 nM
GI50 [9]: 23200 nM
GI50 [11]: 61 nM
